# Data published in ChEMBL document CHEMBL1127519, “1,3-Diarylindan-2-carboxylic acids, potent and selective non-peptide endothelin receptor antagonists” (J Med Chem, 1994).
# Columns and labels:
# Endothelin-1 receptor [1] = target: T1, Endothelin-1 receptor (Homo sapiens, UniProt P25101); test: Inhibition of [125I]ET1 binding to cloned human ET-A receptor
# T1 sequence (P25101 whole entry): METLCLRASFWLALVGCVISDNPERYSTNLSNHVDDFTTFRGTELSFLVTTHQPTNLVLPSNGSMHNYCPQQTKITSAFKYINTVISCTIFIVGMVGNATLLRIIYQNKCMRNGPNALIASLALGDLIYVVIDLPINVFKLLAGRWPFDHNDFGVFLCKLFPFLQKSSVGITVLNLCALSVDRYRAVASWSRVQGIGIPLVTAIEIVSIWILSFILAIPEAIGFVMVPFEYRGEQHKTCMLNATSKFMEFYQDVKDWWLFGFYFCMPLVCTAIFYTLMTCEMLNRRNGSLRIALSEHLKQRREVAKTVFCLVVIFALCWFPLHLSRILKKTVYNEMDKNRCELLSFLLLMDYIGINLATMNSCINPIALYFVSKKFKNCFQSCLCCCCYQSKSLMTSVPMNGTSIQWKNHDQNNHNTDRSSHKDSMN
# Procedure, shortened: (§1)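 Membranes from CHO cells stably expressing cloned human ET-A receptor (0.5 μg per tube) incubated with [125I]ET-1 (0.3 nM) alone or with increasing unlabeled ligand, 1 h at 30 °C. Bound and free separated by filtration and counted by γ-counter. Nonspecific binding 8-25%. Apparent Ki from competition curves, n ≥ 3.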
# [2] = target: T2, Endothelin receptor type B (Homo sapiens, UniProt P24530); test: Inhibition of [125I]ET1 binding to cloned human ET-B receptor
# T2 sequence (P24530 whole entry): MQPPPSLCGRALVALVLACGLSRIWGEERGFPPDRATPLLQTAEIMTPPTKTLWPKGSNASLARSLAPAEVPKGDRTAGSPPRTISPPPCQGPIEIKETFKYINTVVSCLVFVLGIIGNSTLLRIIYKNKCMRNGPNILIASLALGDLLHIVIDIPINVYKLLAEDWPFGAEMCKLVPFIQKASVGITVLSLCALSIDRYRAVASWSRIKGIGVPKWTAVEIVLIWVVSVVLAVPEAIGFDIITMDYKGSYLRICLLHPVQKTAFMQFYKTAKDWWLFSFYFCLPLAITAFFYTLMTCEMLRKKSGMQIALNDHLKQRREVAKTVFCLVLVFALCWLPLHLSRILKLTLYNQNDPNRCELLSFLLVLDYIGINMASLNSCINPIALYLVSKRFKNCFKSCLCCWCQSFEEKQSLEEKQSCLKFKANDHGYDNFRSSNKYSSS
# Procedure, shortened: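 Membranes from CHO cells stably expressing cloned human ET-B receptor (0.05 μg per tube) incubated with [125I]ET-1 (0.3 nM), without or with rising concentrations of unlabeled ligand, 30 °C for 1 h. Filtration separated bound from free, gamma counting. Nonspecific binding 2-5%. Apparent Ki derived from competition curves, n ≥ 3.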
# Endothelin-1 receptor [3] = target: T1, Endothelin-1 receptor; test: Inhibition of [125I]ET1 binding to cloned human Endothelin A receptor; procedure, shortened: as §1
SMILES,Ki (Endothelin-1 receptor [1]) [nM],Ki [2] [nM],Ki (Endothelin-1 receptor [3]) [nM]
COc1ccc([C@H]2c3ccccc3[C@@H](c3ccc4c(c3)OCO4)[C@@H]2C(=O)O)cc1,43,757,
CCCOc1ccc2c(c1)[C@@H](c1ccc(OC)cc1)[C@H](C(=O)O)[C@H]2c1ccc2c(c1)OCO2,11.3,1040,
CCCOc1ccc2c(c1)[C@@H](c1ccc(OC)cc1OCC(=O)O)[C@H](C(=O)O)[C@H]2c1ccc2c(c1)OCO2 [SB-209670],0.43,14.7,
O=C(O)[C@H]1[C@H](c2ccccc2)c2ccccc2[C@@H]1c1ccccc1,11200,> 30000,
COc1ccc([C@@H]2c3ccccc3[C@H](c3ccc(OC)cc3)[C@H]2C(=O)O)cc1,422,2440,
COc1ccc([C@H]2c3ccccc3[C@@H](c3ccccc3)[C@@H]2C(=O)O)cc1,,> 30000,5670
COc1ccc([C@@H]2c3cc(O)ccc3[C@H](c3ccc4c(c3)OCO4)[C@H]2C(=O)O)cc1,15,483,
